The values that follow come from ChEMBL document CHEMBL3576811, “Small Molecule Disruptors of the Glucokinase-Glucokinase Regulatory Protein Interaction: 5. A Novel Aryl Sulfone Series, Optimization Through Conformational Analysis” (J Med Chem, 2015).

By Cmax is commonly meant the peak of the concentration-time curve. The term AUC denotes the area under the concentration-time curve, a measure of exposure. In general, bioavailability refers to dose-corrected exposure relative to a reference, in per cent. Read a high bioavailability as much systemic uptake.

What all share (format): ADME, organism-based
The nature of series [1]: Volume of distribution at steady state in Sprague-Dawley rat at 2 mg/kg, iv. Particulars: in vivo, read-out: Vdss. The method in brief: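 Sprague-Dawley rats dosed intravenously at 2 mg/kg in 100% DMSO. Plasma clearance, steady-state volume of distribution and terminal half-life derived from the plasma concentration-time profile.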
Series [2] in a line: Cmax in Sprague-Dawley rat at 10 mg/kg, po after 4 hrs. Also on record: dose 10 mg/kg, route oral. Particulars: in vivo. The method in brief:
(§1)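 Sprague-Dawley rats given one 10 mg/kg oral dose in 1% Tween 80, 2% HPMC, 97% water. Plasma drug levels followed over time, giving Cmax, time to Cmax and AUC. Free concentration derived using the fraction unbound from rapid equilibrium dialysis.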

The nature of series [3]: AUC in Sprague-Dawley rat at 10 mg/kg, po. To be noted: in vivo. The method in brief:
as §1

Series [4] in a line: Oral bioavailability in Sprague-Dawley rat at 10 mg/kg. Particulars: in vivo.
The next series concerns Rattus norvegicus. Kind of series: Free plasma concentration in Sprague-Dawley rat at 10 mg/kg, po after 4 hrs. To be noted: in vivo. A digest of the protocol:
as §1

On to `C[C@](O)(CO)c1ccc(-c2ncc(S(=O)(=O)c3ccc(N)nc3)s2)c(Cl)c1`, for which the Vd in series [1] worked out at 0.18 L/kg. This compound registered a Cmax in series [2] of 57.6 µM. The AUC in series [3] worked out at 568 µM·h. The bioavailability in series [4] came to 82%. In the series on Rattus norvegicus, the “Cp(f)” value amounted to 0.43 µM.
